Measurements published in ChEMBL document CHEMBL4145654, “Structure-Based Discovery of CF53 as a Potent and Orally Bioavailable Bromodomain and Extra-Terminal (BET) Bromodomain Inhibitor” (J Med Chem, 2018).
pIC50, pKi: −log10 of the molar value.

Assays:
[1] = target: Bromodomain-containing protein 4 (Homo sapiens, UniProt O60885); assay: Inhibition of FAM-labeled ZBA248 binding to recombinant human BRD4 bromodomain 1 (44 to 168 residues) expressed in Rosetta2 Escherichia coli DE3 cells after 30 mins by fluorescence polarization assay
In short: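 Recombinant human BRD4 BD1 (residues 44−168) in a fluorescence polarization competitive binding assay, run as described in earlier work.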

[2] = test system: MDA-MB-231; assay: Growth inhibition of human MDA-MB-231 cells after 4 days by WST-8 assay; assay type: functional, cell-based; conditions: MDA-MB-231, 96 h
In short: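 Cells used within 3 months of thaw. Breast cancer cells seeded at 3000 cells/well, then serially diluted compound added, cultured 4 days. Growth read by WST-8 (10% v/v final, 1−3 h, 450 nm). Readings normalized to DMSO-treated cells. IC50 by nonlinear regression.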

[3] = test system: MOLM-13; assay: Growth inhibition of human MOLM13 cells after 4 days by WST-8 assay; assay type: functional, cell-based; conditions: MOLM-13, 96 h
In short: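 Leukemia cells, used within 3 months of thaw, were seeded at 10 000 cells/well and exposed to serially diluted compound in culture medium for 4 days. WST-8 reagent was added at 10% (v/v) final for 1−3 h, and absorbance was read at 450 nm. Readings were normalized to DMSO-treated cells, and the IC50 was fitted by nonlinear regression.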

[4] = Drug uptake in tumor of SCID mouse xenografted with human MDA-MB-231 cells at 50 mg/kg administered via oral gavage measured after 6 hrs; assay type: ADME, organism-based, Neoplasm; conditions: read-out: Drug uptake
In short: (§1)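 Limited PK in SCID mice bearing MDA-MB-231 tumors, 50 mg/kg given by oral gavage. Plasma and tumor tissue drug levels measured at two time points per compound. Values are the mean of two mice/tumors per time point.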

[5] = Plasma concentration in SCID mouse xenografted with human MDA-MB-231 cells at 50 mg/kg administered via oral gavage measured after 6 hrs; assay type: ADME, organism-based
In short: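 SCID mice carrying MDA-MB-231 tumors dosed orally at 50 mg/kg. Plasma drug level determined by LC-MS/MS (positive-ion MRM, C18 column, formic acid/acetonitrile gradient). Value is the mean from two mice per time point.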

[6] = Plasma concentration in SCID mouse xenografted with human MDA-MB-231 cells at 50 mg/kg administered via oral gavage measured after 1 hr; assay type: ADME, organism-based; in short: as §1
[7] = Drug uptake in tumor of SCID mouse xenografted with human MDA-MB-231 cells at 50 mg/kg administered via oral gavage measured after 1 hr; assay type: ADME, organism-based, Neoplasm; conditions: read-out: Drug uptake; in short: as §1
[8] = test system: RS4-11; assay: Antitumor activity against human RS4:11 cells xenografted in SCID mouse assessed as tumor growth inhibition at 50 mg/kg administered via oral gavage measured on day 35; assay type: functional; conditions: RS4-11, po, 840 h, read-out: TGI
In short: (§2)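 Each SCID mouse received a single dorsal subcutaneous tumor of 5 × 10⁶ RS4;11 or MDA-MB-231 cells in 50% Matrigel. At about 100 mm3, mice were randomised to treatment or vehicle control groups. Dosing was by oral gavage at the stated schedules. Tumor volume was L × W²/2, and body weight was tracked. TGI versus vehicle at end of treatment was tested by unpaired two-tailed t-test.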

[9] = test system: MDA-MB-231; assay: Antitumor activity against human MDA-MB-231 cells xenografted in SCID mouse assessed as tumor growth inhibition at 50 mg/kg administered via oral gavage measured on day 44; assay type: functional; conditions: MDA-MB-231, po, 1056 h, read-out: TGI; in short: as §2
[10] = Drug uptake in tumor of SCID mouse xenografted with human MDA-MB-231 cells at 50 mg/kg administered via oral gavage measured after 0.5 hrs; assay type: ADME, organism-based, Neoplasm; conditions: read-out: Drug uptake; in short: as §1
[11] = Plasma concentration in SCID mouse xenografted with human MDA-MB-231 cells at 50 mg/kg administered via oral gavage measured after 0.5 hrs; assay type: ADME, organism-based; in short: as §1

In the case of `COc1cc2c(cc1-c1c(C)noc1C)[nH]c1nc(C)nc(Nc3nn(CCO)c4ccccc34)c12`, the pIC50 [1] was 8.01 and the pKi [1] was 9.00.
In the case of `COc1cc2c(cc1-c1c(C)noc1C)[nH]c1nc(C)nc(Nc3nn(C)c4c3CCCC4)c12`, the pKi [1] was > 9.00, the pIC50 [2] was 7.23 and the pIC50 [3] was 7.38.
With `COc1cc2c(cc1-c1c(C)noc1C)[nH]c1nc(C)nc(Nc3nn(C)c4cccnc34)c12` the pIC50 [1] was 6.64 and the pKi [1] was 7.11.
`COc1ccc2c(Nc3nc(C)nc4[nH]c5cc(-c6c(C)noc6C)c(OC)cc5c34)nn(C)c2c1` gave a pIC50 [1] of 6.71 and a pKi [1] of 7.18.
With `COc1cc2c(cc1-c1c(C)noc1C)[nH]c1nc(C)nc(Nc3nn(C)c4ccncc34)c12` the pIC50 [1] was 6.64 and the pKi [1] was 7.11.
Work on `COc1cc2c(cc1-c1c(C)noc1C)[nH]c1nc(C)nc(Nc3cc(C)nn3C3CCC3)c12` yielded a pIC50 [1] of 7.84, a pKi [1] of 8.59 and a pIC50 [2] of 7.59. The pIC50 [3] was 7.41.
`COc1cc2c(cc1-c1c(C)noc1C)[nH]c1nc(C)nc(Nc3cc(C)n(C)n3)c12` showed a pIC50 [1] of 7.60, a pKi [1] of 8.20 and a pIC50 [2] of 7.09. The pIC50 [3] was 7.51.
`COc1cc2c(cc1-c1c(C)noc1C)[nH]c1nc(C)nc(Nc3c4c(nn3C)CCCC4)c12` gave a concentration at 6 h [4] of 132 ng/g, a concentration at 6 h [5] of 1150 ng/mL and a concentration at 1 h [6] of 2980 ng/mL. For the same molecule, the pIC50 [1] was 8.31, the pKi [1] was > 9.00 and the pIC50 [2] was 7.76. The pIC50 [3] was 7.95 and the concentration at 1 h [7] was 466 ng/g.
Molecule `COc1cc2c(cc1-c1c(C)noc1C)[nH]c1nc(C)nc(Nc3cc(C(F)(F)F)nn3C)c12` has a pIC50 [1] of 7.80, a pKi [1] of 8.51 and a pIC50 [2] of 6.81. The pIC50 [3] was 7.25.
`COc1cc2c(cc1-c1c(C)noc1C)[nH]c1nc(C)nc(Nc3nn(C)c4ccc(F)cc34)c12` showed a pKi [1] of 7.78.
Work on `COc1cc2c(cc1-c1c(C)noc1C)[nH]c1nc(C)nc(Nc3nn(C)c4cccc(F)c34)c12` yielded a pKi [1] of 7.67.
Work on `COc1cc2c(cc1-c1c(C)noc1C)[nH]c1nc(C)nc(Nc3nn(C)c4cc(F)ccc34)c12` yielded a pIC50 [1] of 7.06 and a pKi [1] of 7.55.
In the case of `Cc1sc2c(c1C)C(c1ccc(Cl)cc1)=N[C@@H](CC(=O)Nc1ccc(O)cc1)c1nnc(C)n1-2` [BIRABRESIB], the inhibition in vivo at 50 mg/kg [8] was 33% and the inhibition in vivo at 50 mg/kg [9] was 21%.
`COc1cc2c(cc1-c1c(C)noc1C)[nH]c1nc(C)nc(Nc3c(C)c(C4CC4)nn3C)c12` gave a pIC50 [1] of 7.29, a pKi [1] of 7.80 and a pIC50 [2] of 6.50. It also gave a pIC50 [3] of 6.70.
For `COc1cc2c(cc1-c1c(C)noc1C)[nH]c1nc(C)nc(Nc3cc(C)nn3C(C)C)c12`, the pKi [1] was 9.30, the pIC50 [2] was 7.53 and the pIC50 [3] was 8.30.
For `COc1cc2c(cc1-c1c(C)noc1C)[nH]c1nc(C)nc(Nc3cc(C)nn3C3CCCC3)c12`, the pIC50 [1] was 8.40, the pKi [1] was > 9.00 and the pIC50 [2] was 7.60. The pIC50 [3] was 7.75.
For `CCn1nc(C)cc1Nc1nc(C)nc2[nH]c3cc(-c4c(C)noc4C)c(OC)cc3c12`, the pIC50 [1] was 7.77, the pKi [1] was 8.47 and the pIC50 [2] was 7.58. It also gave a pIC50 [3] of 7.81.
Work on `COc1cc2c(cc1-c1c(C)noc1C)[nH]c1nc(C)nc(Nc3nn(C)c4c(F)cccc34)c12` yielded a pIC50 [1] of 7.02 and a pKi [1] of 7.51.
`COc1cc2c(cc1-c1c(C)noc1C)[nH]c1nc(C)nc(Nc3nn(C)c4ccccc34)c12` gave a pIC50 [1] of 8.04 and a pKi [1] of 9.15.
`COc1cc2c(cc1-c1c(C)noc1C)[nH]c1nc(C)nc(Nc3cc(C)nn3C)c12` gave a pIC50 [1] of 8.03, a pKi [1] of 9.10 and a pIC50 [2] of 7.26. It also gave a pIC50 [3] of 7.99.
`COc1cc2c(cc1-c1c(C)noc1C)[nH]c1nc(C)nc(Nc3cc(C(C)(C)C)nn3C)c12` showed a concentration at 6 h [4] of 268 ng/g, a concentration at 6 h [5] of 458 ng/mL and a concentration at 1 h [6] of 923 ng/mL. The pIC50 [1] was 7.98, the pKi [1] was 8.92 and the pIC50 [2] was 7.63. For the same molecule, the pIC50 [3] was 7.64 and the concentration at 1 h [7] was 305 ng/g.
Work on `COc1cc2c(cc1-c1c(C)noc1C)[nH]c1nc(C)nc(Nc3cc(C(C)(C)C(F)(F)F)nn3C)c12` yielded a pIC50 [1] of 7.86, a pKi [1] of 8.62 and a pIC50 [2] of 6.79. For the same molecule, the pIC50 [3] was 7.12.
`COc1cc2c(cc1-c1c(C)noc1C)[nH]c1nc(C)nc(Nc3cc(C4CCC4)nn3C)c12` showed a pIC50 [1] of 7.89, a pKi [1] of 8.70 and a pIC50 [2] of 7.20. The pIC50 [3] was 7.58.
With `COc1cc2c(cc1-c1c(C)noc1C)[nH]c1nc(C)nc(Nc3n[nH]c4ccccc34)c12` the pIC50 [1] was 7.93 and the pKi [1] was 8.77.
In the case of `COc1cc2c(cc1-c1c(C)noc1C)[nH]c1nc(C)nc(Nc3cc(C(C)C)nn3C)c12`, the concentration at 6 h [4] was 166 ng/g, the concentration at 6 h [5] was 1870 ng/mL and the concentration at 1 h [6] was 6240 ng/mL. The pKi [1] was > 9.00, the pIC50 [2] was 7.59 and the pIC50 [3] was 7.93. The concentration at 1 h [7] was 736 ng/g.
`COc1cc2c(cc1-c1c(C)noc1C)[nH]c1nc(C)nc(Nc3cc(C)nn3C(C)(C)C)c12` gave a concentration at 6 h [4] of 621 ng/g, a concentration at 6 h [5] of 127 ng/mL and a pIC50 [1] of 8.36. The pKi [1] was > 9.00, the concentration at 0.5 h [10] was 5230 ng/g and the pIC50 [2] was 7.86. It also gave a pIC50 [3] of 7.97 and a concentration at 0.5 h [11] of 3680 ng/mL.
`COc1cc2c(cc1-c1c(C)noc1C)[nH]c1nc(C)nc(Nc3c4c(nn3C)CCC4)c12` gave a concentration at 6 h [4] of 600 ng/g, a concentration at 6 h [5] of 1580 ng/mL and a concentration at 1 h [6] of 4880 ng/mL. The pIC50 [1] was 8.26, the pKi [1] was > 9.00 and the pIC50 [2] was 7.17. It also gave a pIC50 [3] of 8.30 and a concentration at 1 h [7] of 1510 ng/g.
`COc1cc2c(cc1-c1c(C)noc1C)[nH]c1nc(C)nc(Nc3nn(C)c4ncccc34)c12` gave a pIC50 [1] of 7.68 and a pKi [1] of 8.31.
